The source made the active and inactive calls. No cut-off for these calls is given here.
Legend:
[1] = Lipophilicity, log kw in methanol aqueous system at pH 3.5; type: physicochemical
Outline: (§1)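 RP-HPLC on an octadecyl silica column (150 × 4.6 mm, 5 µm) at 22 ± 1 °C, flow 1.0 mL min⁻¹, UV detection at 254 nm. Mobile phase was methanol, acetonitrile or dioxane with water and 0.01 M phosphate buffer pH 3.5 containing 0.05 M DEA. log k_W was extrapolated to pure water by regression.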

HeLa [2] = test: Antiproliferative activity against human HeLa cells assessed as cell viability at 50 uM by MTT assay; type: functional; conditions: read-out: Activity
Outline: (§2)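 Log-phase cells, kept in supplemented RPMI 1640 (HSF in DMEM/10% FBS) at 37 °C, 5% CO2, were exposed 24 h to 1, 50 or 100 µM compound from DMSO. They were washed, given 0.5 mg/mL MTT in HEPES buffer pH 7.4 for 45 min at 37 °C, and formazan was dissolved in DMSO and read at 570 nm. Values are % viability versus control from three independent measurements.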

[3] = Antiproliferative activity against human RPMI cells assessed as cell viability at 1 uM by MTT assay; type: functional; conditions: read-out: Activity; outline: as §2
[4] = Growth inhibition of human skin fibroblast at 29.3 uM; type: cell-based; conditions: human skin fibroblasts, read-out: GI
Outline: (§3)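 Vero, LS180, SiHa, T47D or primary HSF cells were seeded at 10^4 cells per mL and preincubated in microtiter plates. Compounds were added at 10 or 50 µg mL⁻¹ (printed µM equivalents depend on the compound) and incubated 72 h. End-point was BrdU labelling read spectrophotometrically on an ELISA reader. Growth inhibition is % versus untreated controls; triplicates.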

T47D [5] = test: Induction of DNA damage in human T47D cells at 29.3 uM; type: functional, cell-based
Outline: (§4)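 Cells were treated at 29.3 µM (10 µg mL⁻¹) and washed twice with PBS. DNA was isolated with lysis buffer plus proteinase K, or cells were lysed as agarose plugs. Samples ran on 1% agarose with propidium iodide at 120 V for 1.5 h at room temperature […]. Experiments were repeated three times. The comet assay was also run on T47D.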

[6] = Antiproliferative activity against human skin fibroblast assessed as cell viability at 1 uM by MTT assay; type: cell-based; conditions: human skin fibroblasts, read-out: Activity; outline: as §2
SiHa [7] = test: Growth inhibition of human SiHa cells at 146.7 uM; type: functional; conditions: read-out: GI; outline: as §3
[8] = Antiproliferative activity against human skin fibroblast assessed as cell viability at 50 uM by MTT assay; type: cell-based; conditions: human skin fibroblasts, read-out: Activity
Outline: (§5)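 MTT viability assay on primary human skin fibroblasts grown in DMEM with 10% FBS and penicillin/streptomycin. Compounds were dissolved in DMSO and given at 1, 50 or 100 µM for 24 h. Cells were washed in HEPES-buffered medium (pH 7.4) and then given MTT 0.5 mg mL⁻¹ for 45 min at 37 °C. Formazan was dissolved in DMSO and read at 570 nm. Viability is % of control; three independent measurements.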

[9] = Growth inhibition of human LS180 cells at 29.3 uM; type: functional; conditions: read-out: GI; outline: as §3
[10] = Growth inhibition of african green monkey Vero cells at 146.7 uM; type: cell-based; conditions: chlorocebus sabaeus, read-out: GI; outline: as §3
HeLa [11] = test: Antiproliferative activity against human HeLa cells assessed as cell viability at 100 uM by MTT assay; type: functional; conditions: read-out: Activity; outline: as §2
LS180 [12] = test: Effect on superoxide dismutase gene expression in human LS180 cells at 29.3 uM; type: functional, cell-based
Outline: (§6)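 LS180 and T47D cells were incubated at 29.3 µM (10 µg mL⁻¹). SOD gene expression was visualised by electrophoresis on 1% agarose gel against an untreated control.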

[13] = Antiproliferative activity against human RPMI cells assessed as cell viability at 100 uM by MTT assay; type: functional; conditions: read-out: Activity; outline: as §2
Vero = test: Induction of DNA damage in african green monkey Vero cells at 29.3 uM; type: cell-based; conditions: chlorocebus sabaeus; outline: as §4
[14] = Growth inhibition of african green monkey Vero cells at 29.3 uM; type: cell-based; conditions: chlorocebus sabaeus, read-out: GI; outline: as §3
[15] = Antiproliferative activity against human skin fibroblast assessed as cell viability at 100 uM by MTT assay; type: cell-based; conditions: human skin fibroblasts, read-out: Activity; outline: as §5
SiHa [16] = test: Growth inhibition of human SiHa cells at 29.3 uM; type: functional; conditions: read-out: GI; outline: as §3
T47D [17] = test: Effect on superoxide dismutase gene expression in human T47D cells at 29.3 uM; type: functional, cell-based; outline: as §6
T47D [18] = test: Growth inhibition of human T47D cells at 146.7 uM; type: functional; conditions: read-out: GI; outline: as §3
[19] = Lipophilicity, log kw in acetonitrile aqueous system at pH 3.5; type: physicochemical; outline: as §1
LS180 [20] = test: Induction of DNA damage in human LS180 cells at 29.3 uM; type: functional, cell-based; outline: as §4
[21] = Growth inhibition of human skin fibroblast at 146.7 uM; type: cell-based; conditions: human skin fibroblasts, read-out: GI; outline: as §3
HeLa [22] = test: Antiproliferative activity against human HeLa cells assessed as cell viability at 1 uM by MTT assay; type: functional; conditions: read-out: Activity; outline: as §2
SiHa [23] = test: Induction of DNA damage in human SiHa cells at 29.3 uM; type: functional, cell-based; outline: as §4
[24] = Antiproliferative activity against human RPMI cells assessed as cell viability at 50 uM by MTT assay; type: functional; conditions: read-out: Activity; outline: as §2
T47D [25] = test: Growth inhibition of human T47D cells at 29.3 uM; type: functional; conditions: read-out: GI; outline: as §3
[26] = Lipophilicity, log kw in dioxane aqueous system at pH 3.5; type: physicochemical; conditions: buffer; outline: as §1
[27] = Growth inhibition of human LS180 cells at 146.7 uM; type: functional; conditions: read-out: GI; outline: as §3
[28] = Growth inhibition of human skin fibroblast at 126.7 uM; type: cell-based; conditions: human skin fibroblasts, read-out: GI; outline: as §3
[29] = Growth inhibition of african green monkey Vero cells at 25.3 uM; type: cell-based; conditions: chlorocebus sabaeus, read-out: GI; outline: as §3
SiHa [30] = test: Growth inhibition of human SiHa cells at 25.3 uM; type: functional; conditions: read-out: GI; outline: as §3
T47D [31] = test: Growth inhibition of human T47D cells at 25.3 uM; type: functional; conditions: read-out: GI; outline: as §3
SiHa [32] = test: Growth inhibition of human SiHa cells at 126.7 uM; type: functional; conditions: read-out: GI; outline: as §3
T47D [33] = test: Growth inhibition of human T47D cells at 126.7 uM; type: functional; conditions: read-out: GI; outline: as §3
[34] = Growth inhibition of human LS180 cells at 126.7 uM; type: functional; conditions: read-out: GI; outline: as §3
[35] = Growth inhibition of human LS180 cells at 25.3 uM; type: functional; conditions: read-out: GI; outline: as §3
[36] = Growth inhibition of human skin fibroblast at 25.3 uM; type: cell-based; conditions: human skin fibroblasts, read-out: GI; outline: as §3
[37] = Growth inhibition of african green monkey Vero cells at 126.7 uM; type: cell-based; conditions: chlorocebus sabaeus, read-out: GI; outline: as §3

Work on `Cc1cc(Cl)ccc1OCc1nnc2n1CCN2c1ccccc1` yielded a logKw [1] of 1.62, a viability at 50 µM (HeLa [2]) of 75.1% and a viability at 1 µM [3] of 112%. The inhibition at 29.3 µM [4] was 4%, the Activity (T47D [5]) was “Active” and the viability at 1 µM [6] was 79.2%. For the same molecule, the inhibition of growth at 146.7 µM (SiHa [7]) was 30%, the viability at 50 µM [8] was 76.8% and the inhibition of growth at 29.3 µM [9] was 35%. For the same molecule, the inhibition at 146.7 µM [10] was 20%, the viability at 100 µM (HeLa [11]) was 75.9% and the Activity (LS180 [12]) was “Active”. For the same molecule, the viability at 100 µM [13] was 108%, the Activity (Vero) was “Active” and the inhibition at 29.3 µM [14] was 20%. The viability at 100 µM [15] was 72.5%, the inhibition of growth at 29.3 µM (SiHa [16]) was 30% and the Activity (T47D [17]) was “Active”. For the same molecule, the inhibition of growth at 146.7 µM (T47D [18]) was 40%, the logKw [19] was 1.36 and the Activity (LS180 [20]) was “Active”. For the same molecule, the inhibition at 146.7 µM [21] was 8%, the viability at 1 µM (HeLa [22]) was 65.6% and the Activity (SiHa [23]) was “Active”. It also gave a viability at 50 µM [24] of 114%, an inhibition of growth at 29.3 µM (T47D [25]) of 25% and a logKw [26] of 1.17. The inhibition of growth at 146.7 µM [27] was 39%.

For `Clc1ccc(N2CCn3c(COc4ccc(Cl)cc4Cl)nnc32)cc1`, the logKw [1] was 4.85, the viability at 50 µM (HeLa [2]) was 59.9% and the viability at 1 µM [3] was 98.4%. It also gave an inhibition at 126.7 µM [28] of 10%, an inhibition at 25.3 µM [29] of 20% and an inhibition of growth at 25.3 µM (SiHa [30]) of 35%. For the same molecule, the viability at 1 µM [6] was 83%, the viability at 50 µM [8] was 83.9% and the viability at 100 µM (HeLa [11]) was 56.3%. The viability at 100 µM [13] was 24.5%, the inhibition of growth at 25.3 µM (T47D [31]) was 28% and the viability at 100 µM [15] was 86.8%. For the same molecule, the inhibition of growth at 126.7 µM (SiHa [32]) was 41%, the inhibition of growth at 126.7 µM (T47D [33]) was 48% and the inhibition of growth at 126.7 µM [34] was 54%. It also gave a logKw [19] of 3.75, an inhibition of growth at 25.3 µM [35] of 48% and an inhibition at 25.3 µM [36] of 7%. The viability at 1 µM (HeLa [22]) was 68.4%, the viability at 50 µM [24] was 24.4% and the inhibition at 126.7 µM [37] was 28%. It also gave a logKw [26] of 4.15.

— ChEMBL document CHEMBL1149773, “Synthesis, determination of the lipophilicity, anticancer and antimicrobial properties of some fused 1,2,4-triazole derivatives” (Eur J Med Chem, 2008)
